Reference: ChEMBL document CHEMBL4033799, “Stable and Long-Lasting, Novel Bicyclic Peptide Plasma Kallikrein Inhibitors for the Treatment of Diabetic Macular Edema” (J Med Chem, 2018)
Each block holds one compound with its values, some of them ahead of it. The source made the active and inactive calls. The calls are words filed in the database; no cut-off is given here.

What was measured:
[1] = tested on: Cynomolgus monkey; experiment: Toxicity in cynomolgus monkey at 1.25 ug administered as systemic dose; design: species or system Macaca fascicularis; conditions: in vivo
[2] = target: (UniProt A0A8D1M4K5); experiment: Inhibition of pig plasma kallikrein using fluorogenic H-Pro-Phe-Arg-AMC peptide as substrate preincubated for 15 mins followed by substrate addition measured by fluorescence-based assay; design: species or system Sus scrofa; conditions: read-out: Ki(app)
[3] = tested on: Plasma; experiment: Anti-coagulating activity in factor 8-deficient human plasma assessed as increase in coagulation time at 10 uM by aPTT assay; format: functional
Procedure, shortened: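 Clotting time measured on a coagulation analyzer using actin FS, 0.025 M CaCl2, FVIII-deficient human plasma and Owren's Veronal Buffer pH 7.35, run per the manufacturer's instructions. Peptide tested from zero (vehicle) up to 10 μM. Each point is the mean ± SD of triplicates.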

[4] = tested on: Rattus norvegicus; experiment: Antiinflammatory activity in Sprague-Dawley rat carrageenan-induced paw edema model assessed as inhibition of paw edema AUC (0 to 2 hrs) at 10 to 30 mg/kg, ip pretreated for 15 mins followed by carrageenan challenge; format: functional, organism-based
Procedure, shortened: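 Male Sprague-Dawley rats received peptide IP (30, 10 or 3 mg/kg), or indomethacin IP at 5 mg/kg, 15 min before subplantar carrageenan. Paw volume was followed over time against a vehicle group.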

SMILES: CC(=O)N[C@H]1CSCc2cc3cc(c2)CSC[C@H](NC(=O)[C@H](CCCCNC(=N)N)NC(=O)[C@H](Cc2ccc(O)cc2)NC(=O)[C@@H]2CCN2C(=O)[C@H](Cc2ccccc2)NC(=O)[C@H](CO)NC1=O)C(=O)N[C@@H](C)CN[C@@H](Cc1cnc[nH]1)C(=O)N[C@@H](CCC(N)=O)C(=O)N[C@@H](CC(=O)O)C(=O)N[C@@H](CC(C)C)C(=O)N[C@H](C(=O)O)CSC3
- Activity [1]: Non-Toxic

- Ki [2]: 300 nM
SMILES: CC[C@H](C)[C@@H]1NC(=O)[C@H](CC(=O)O)NC(=O)[C@@H]2CCCN2C(=O)[C@H](Cc2ccc(O)cc2)NC(=O)[C@H](Cc2ccc(O)cc2)NC(=O)[C@H](C(C)C)NC(=O)[C@@H]2CSCc3cc(cc(c3)CSC[C@@H](C(=O)N[C@@H](C)C(=O)N(C)CC(=O)N(C)CC(=O)N(C)CC(=O)N[C@H](CCCNC(=N)N)C(=O)N[C@H](CCCNC(=N)N)C(=O)O)NC1=O)CSC[C@H](NC(C)=O)C(=O)N[C@@H](CO)C(=O)N[C@@H](Cc1ccccc1)C(=O)N1CCC1C(=O)N[C@@H](Cc1ccc(O)cc1)C(=O)N[C@@H](CCCCNC(=N)N)C(=O)N2 (some centres undefined)

SMILES: CC(=O)N[C@H]1CSCc2cc3cc(c2)CSC[C@H](C(=O)N[C@@H](C)C(=O)N(C)CC(=O)N(C)CC(=O)N(C)CC(=O)N[C@H](CCCNC(=N)N)C(=O)N[C@H](CCCNC(=N)N)C(=O)O)NC(=O)[C@H](CC(C)C)NC(=O)[C@@H]2CCCN2C(=O)[C@H](C)NC(=O)[C@H](CC(=O)O)NC(=O)[C@H](Cc2c[nH]c4ccccc24)NC(=O)[C@@H]2CCCN2C(=O)[C@H](CSC3)NC(=O)[C@H](Cc2c[nH]c3ccccc23)NC(=O)[C@@H]2CCCN2C(=O)[C@H](CC(N)=O)NC(=O)[C@H](Cc2c[nH]c3ccccc23)NC(=O)[C@H]([C@@H](C)O)NC(=O)[C@H](CC(N)=O)NC1=O
- Activity [3]: < 5%
- inhibition [4]: Active
